# SENP8 block-1 = inhibitors of human SENP8 protease. Q96LD8. recombinant SENP8, Nedd8 substrate fluorescence. inhibition, % at 20 µM. 360,000 compounds, 0.64% hits. AID 602440; in the data active = inhibition mostly above about 40%, no sharp cut-off; inactive = mostly below about 27%
# Target sequence (Q96LD8 whole entry, looked up): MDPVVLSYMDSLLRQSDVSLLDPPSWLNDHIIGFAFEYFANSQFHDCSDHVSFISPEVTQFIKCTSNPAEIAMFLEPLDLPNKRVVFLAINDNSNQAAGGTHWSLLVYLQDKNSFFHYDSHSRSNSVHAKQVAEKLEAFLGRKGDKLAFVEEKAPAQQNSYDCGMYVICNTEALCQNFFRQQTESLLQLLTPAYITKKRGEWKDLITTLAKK
# SENP7 inh = blocks the human protease SENP7 | 330,000 compounds, 1.5% hits | recombinant SENP7, Z-RLRGG-aminoluciferin luminescence, 40 min | AID 434973 | inhibition, % at 5 µM | Q9BQF6;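 active = inhibition above about 50% at the single test dose, limit read from the data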;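 also: plate controls were DMSO with enzyme for no effect and no enzyme buffer wells for full effect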
# Apaf-1 inh = blocks human Apaf-1 apoptosome activity; 330,000 compounds, 0.71% hits; reconstituted apoptosome caspase-3 activity, DEVD-Rh110 fluorescence; inhibition, % at 20 µM; AID 489030; active = inhibition of at least 40% at 20 µM;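 also: plate controls were DMSO wells for no effect and DEVD-CHO caspase inhibitor wells for full effect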
#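 System – cell-free apoptosome with Apaf-1, procaspase-3 and caspase-9 · Buffer or medium – pH 7.5 Hepes buffer with CHAPS, BSA, DTT · Also added – cytochrome c with DEVD-Rh110 · Times – 30 min compound preincubation, 50 min activation, room temperature · Technique – Rh110 fluorescence intensity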
# SENP6 inh = SENP6 protease inhibition. Q9GZR1. Recombinant SENP6 catalytic domain, aminoluciferin luminescence. inhibition, % at 10 µM. 330,000 compounds, 1.8% hits. AID 2599;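 active = inhibition above about 50% at the single tested dose, limit read from the data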;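 also: plate controls were DMSO wells with enzyme for no effect and DMSO wells lacking enzyme for full effect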
# UBC13 polyUb = inhibitors of human UBC13 polyubiquitin chain formation; AID 485273; P61088; 330,000 compounds, 0.47% hits; TR-FRET; inhibition, % at 20 µM; in the data active = inhibition above about 45%, passing the limit was not always enough
# Target sequence (P61088 whole entry, looked up): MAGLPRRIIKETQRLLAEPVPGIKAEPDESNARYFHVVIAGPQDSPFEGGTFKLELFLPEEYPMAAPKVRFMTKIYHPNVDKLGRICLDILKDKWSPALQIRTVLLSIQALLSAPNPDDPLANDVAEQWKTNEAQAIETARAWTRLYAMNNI
# SENP8 block-2 = blocks the human protease SENP8 | inhibition, % at 10 µM | purified SENP8, Z-RLRGG-aminoluciferin cleavage, luminescence | 330,000 compounds, 1.2% hits; in the data active = inhibition above about 50%
# SENP8 conf = confirmation of human SENP8 protease inhibitors | shares compounds with SENP7 inh | Recombinant SENP8, Z-RLRGG-aminoluciferin luminescence, 60 min | inhibition, % at 12.5 µM | 6,200 compounds, 40% hits;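 active = mean inhibition across replicates above about 50%, limit read from the data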
# SENP6 confirm = human SENP6 inhibition, confirmed. shares compounds with SENP7 inh. recombinant SENP6, Z-RLRGG-aminoluciferin luminescence. inhibition, % at 12.5 µM. 6,200 compounds, 58% hits. AID 488915
# SENP7 conf = human SENP7 inhibition, confirmed. AID 488917. inhibition, % at 12.5 µM. shares compounds with SENP7 inh. recombinant SENP7, Z-RLRGG-aminoluciferin luminescence, 40 min. 6,200 compounds, 69% hits
# Casp3 select = caspase-3 inhibition (SENP selectivity assay); purified caspase-3, Z-DEVD-aminoluciferin luminescence, 60 min; AID 488918; inhibition, % at 12.5 µM; 6,200 compounds, 60% hits; shares compounds with SENP7 inh;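 active = mean inhibition above about 50%, limit read from the data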;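 also: plate controls were enzyme with DMSO for no effect and wells without caspase-3 for full effect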
# Target sequence (P42574 28-227 limits assumed): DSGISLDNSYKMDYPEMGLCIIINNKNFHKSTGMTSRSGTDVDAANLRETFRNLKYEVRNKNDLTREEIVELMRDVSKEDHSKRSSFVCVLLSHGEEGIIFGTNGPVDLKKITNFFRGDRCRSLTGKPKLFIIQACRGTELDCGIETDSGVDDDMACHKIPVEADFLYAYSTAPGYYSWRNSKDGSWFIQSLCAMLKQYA
# Luc interf = interferes with luciferase luminescence in SENP counter-screen; shares compounds with SENP7 inh; inhibition, % at 12.5 µM; AID 488919; Pre-incubated SENP8/Z-RLRGG-aminoluciferin, luciferase luminescence interference; 6,200 compounds, 39% hits;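 active = mean inhibition above about 50% when retested at one dose, limit read from the data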;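 also: plate controls were DMSO wells with completed reaction for no effect and substrate without enzyme for full effect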
# The depositor's hits bear a star; i = inactive; / = no result given. Hits are enriched below; roughly 3% of the tested compounds scored in any of these assays.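 The calls were made as follows, unless noted: active = mean inhibition above about 50% in the one-dose retest (limit read from the data); inactive = the rest.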
SMILES,SENP8 block-1,SENP7 inh,Apaf-1 inh,SENP6 inh,UBC13 polyUb,SENP8 block-2,SENP8 conf,SENP6 confirm,SENP7 conf,Casp3 select,Luc interf
N#Cc1cnn2c(=O)[nH]cnc12,-1.1,/,/,/,/,/,/,/,/,/,/
Cn1cc(/C=C/C(=O)c2ccccc2)c2ccccc21,-251.6,78.8*,7.6,69.4*,-12.0,63.4*,5.8,73.7*,88.7*,44.7,42.7
CN(C)c1ccc(/C=N/N2C(=O)c3ccccc3C2=O)cc1,25.7,90.9*,-19.2,-3.5,12.5,72.4*,28.4,71.2*,60.6*,50.8*,17.9
NC(=O)c1c(NC(=O)c2ccccc2)sc2c1CCc1ccccc1-2,-271.7,63.8*,9.3,10.0,19.3,-3.8,-26.3,-17.5,-5.8,-6.2,-9.1
C/C(=N\NC(=O)c1ccccc1O)c1cccs1,-35.6,60.7*,-6.5,0.8,-10.3,18.2,50.4*,45.1,77.6*,85.1*,57.5*
COc1cccc(/C=N/NC(=O)CNC(=O)/C=C\c2ccccc2)c1O,-72.0,13.8,0.8,8.8,-9.9,10.2,/,/,/,/,/
O=C(O)c1cccc(N/N=C/c2cccs2)c1,-10.3,99.9*,-1.9,99.7*,-2.8,96.8*,99.6*,100.3*,103.8*,97.6*,99.1*
COc1ccc(NC(=O)c2scc(S(=O)(=O)C(C)C)c2N)cc1,0.0,86.3*,-13.4,66.0*,-5.8,58.7*,68.4*,66.1*,88.8*,82.4*,67.6*
CSCCC(C(=O)NC(C)(C)C)n1c(-c2ccc(C)cc2)nc2ccccc21 (stereo not given),6.8,/,/,/,/,/,/,/,/,/,/
O=c1[nH]ncc(N/N=C\c2ccc(O)cc2O)c1Cl,-160.7,65.2*,-10.2,69.5*,-7.4,62.6*,66.5*,64.0*,86.7*,81.4*,62.1*
CS(=O)(=O)c1ccc2nc(NC(=O)Nc3ccccc3F)sc2c1,-6.6,71.9*,-5.7,32.7,10.6,5.9,-6.9,-1.7,0.7,4.7,-3.1
C/C(=N\NC(=O)c1ccc(-c2ccccc2)cc1)C1C(=O)c2ccccc2C1=O,27.5,1.4,11.0,2.8,-45.5,8.3,/,/,/,/,/
C/C(=N\NC(=O)c1ccoc1C)c1ccccc1,20.3,69.4*,-2.1,72.7*,0.8,51.0*,11.2,59.5*,87.3*,84.4*,49.8
COCCNC(=O)C1(C)CCCN(C(=O)c2cccnc2SC)C1 (stereo not given),6.1,/,/,/,/,/,/,/,/,/,/
CC1(C(=O)NS(=O)(=O)c2ccccc2)CCN1C(=O)CCc1ccc(Cl)cc1Cl (stereo not given),16.0,/,/,/,/,/,/,/,/,/,/
COc1ccc(N/N=C(\C#N)C(N)=O)cc1,10.5,0.5,-12.0,1.2,8.4,-10.4,/,/,/,/,/
CCOC(=O)c1c2c3c(cccc3n(C)c1=O)C(=O)c1ccccc1-2,16.9,-2.1,24.9,25.4,-41.0,10.5,/,/,/,/,/
FC(F)(F)C1=NNC(c2ccc3ccccc3c2)=NN1,6.4,/,/,/,/,/,/,/,/,/,/
COc1ccc(N2CC(C)(C)[C@H](CC(=O)Nc3ccccc3)C2=O)cc1,-0.9,/,/,/,/,/,/,/,/,/,/
CN(C)c1ccc(-c2nnc(-c3ccccc3F)o2)cc1,-392.8,84.6*,15.3,87.3*,11.4,77.3*,33.8,66.6*,74.5*,78.6*,31.8
Cc1cc(N/N=C/c2ccccc2O)c2ccccc2n1,-23.4,7.9,30.2,-24.5,4.3,-5.7,/,/,/,/,/
COc1ccc(-c2nc3ccccn3c2Cl)cc1,-263.0,99.6*,2.8,97.4*,12.8,96.4*,4.9,99.4*,103.2*,98.1*,97.3*
O=C(c1ccco1)N1CCN(c2nc3ccccc3n3nnnc23)CC1,-305.7,-0.7,20.4,19.1,-9.4,16.8,/,/,/,/,/
O=C(NC1CCCC1)N[C@@H]1CC[C@@H](CC(=O)N2CCOCC2)O[C@@H]1CO,11.4,/,/,/,/,/,/,/,/,/,/
COC(=O)c1ccc2nc(C3CCCCC3)c(Cc3cccc(Cl)c3)n2c1,-140.0,/,/,/,/,/,/,/,/,/,/
SMILES,SENP8 block-1,SENP7 inh,Apaf-1 inh,SENP6 inh,UBC13 polyUb,SENP8 block-2,SENP8 conf,SENP6 confirm,SENP7 conf,Casp3 select,Luc interf
O=C(Nc1nc2ccccc2s1)c1ccc(F)cc1,-43.4,93.3*,5.6,88.2*,11.9,84.6*,2.5,87.3*,99.9*,86.3*,47.6
Cc1nc2cc(NC(=O)Nc3cccc([N+](=O)[O-])c3)ccc2n1C,16.2,66.4*,8.6,73.3*,1.6,32.0,34.1,54.0*,91.8*,75.6*,9.3
C/C(=N\NC(=O)c1n[nH]c2c1CCC2)c1ccco1,8.8,59.5*,-12.4,69.4*,-1.4,55.2*,11.7,67.8*,90.9*,90.9*,65.0*
O=C(Nc1sc2c(c1C(=O)O)CCCCC2)c1cccs1,-60.6,71.4*,4.5,96.4*,-8.4,95.2*,97.7*,98.5*,101.8*,94.5*,96.3*
Cc1cnc(-c2nc3ccccc3n2C(C(=O)NC(C)(C)C)c2ccncc2)cn1 (stereo not given),-421.8,/,/,/,/,/,/,/,/,/,/
NS(=O)(=O)c1ccc(CCNC(=O)c2cc(-c3ccccc3)nc3ccccc23)cc1,-0.3,-4.8,1.4,-10.2,-9.6,-8.1,/,/,/,/,/
Cc1ccc(S(=O)(=O)N2c3ccccc3OC(C(=O)OC(C)(C)C)(C(=O)OC(C)(C)C)C2CC(=O)c2ccccc2)cc1 (stereo not given),16.2,/,/,/,/,/,/,/,/,/,/
O=C(O)c1ccc(-c2noc(-c3cccc(C(F)(F)F)c3)n2)cc1,13.0,3.9,-1.0,58.4*,-10.5,40.6,53.8*,55.9*,80.1*,55.7*,53.5*
COc1ccc(C)cc1Nc1n[n+](-c2ccccc2)c(-c2ccc(SC)cc2)s1,-10.7,13.9,7.7,68.9*,20.3,60.2*,4.6,66.3*,89.0*,77.9*,70.3*
CCOC1=C2CN(S(=O)(=O)c3ccc(C)cc3)C(c3ccc(CC)cc3)CC2n2c(=O)n(-c3ccccc3)c(=O)n2C1 (stereo not given),26.0,/,/,/,/,/,/,/,/,/,/
COc1ccc(-c2cc(=O)c3ccccc3[nH]2)cc1,-142.8,-2.0,0.1,-20.1,-0.9,-4.0,/,/,/,/,/
Cn1ccc(C(=O)Nc2ccc(Br)cc2Br)n1,12.2,39.3,5.7,66.3*,3.3,37.5,43.3,44.5,65.1*,54.2*,20.5
COc1ccccc1NC(=O)COC(=O)c1ccc([N+](=O)[O-])s1,22.5,50.6*,23.1,91.4*,0.0,71.7*,75.0*,84.8*,36.9,5.0,-13.7
CSc1ccccc1C(=O)Nc1ccc2c(c1)CCC2,6.3,49.0,6.8,52.4*,1.2,42.0,46.7,44.2,77.0*,-6.1,54.5*

# Compound activity from PubChem.
